Assay [1] can be described thus: In vitro inhibition of Escherichia coli DNA-dependent RNA polymerase using both calf thymus and phage T7 DNA template. In short, it runs like this:
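E. coli RNA polymerase (0.65 μg) added to template DNA (2.5 μg; calf thymus or phage T7) plus drug. TCA-pyrophosphate precipitates counted by scintillation; IC50 from inhibition curves, mean of 2–4 determinations.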

Assay [2] has as its system L1210. Briefly: Concentration of compound required to inhibit growth of L1210 leukemia cells in culture by 50%. Format: functional, cell-based. The settings on record: Mus musculus. In short, it runs like this: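 L1210 leukemia cells grown in culture with continuous drug exposure for 70 h; IC50 in nanomolar, drug concentration giving 50% growth inhibition.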
In assay [3] the test system is Nucleic Acid. Put plainly: Inhibitory concentration against ethidium bromide binding to DNA [poly(dG-dC)]. Format: nucleic-acid assay. In short, it runs like this:
(§1)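 C50 is the micromolar drug concentration displacing 50% of ethidium bromide already bound to DNA, read by fluorescence. It is used as a comparative measure of DNA binding.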

Assay [4] deals with P388. Briefly: Optimal dose administered ip as a solution in 0.1 mL of 30% v/v ethanol-water after intraperitoneal inoculation of 10e6 P388 leukemia cells. Format: functional, Mus musculus. In short, it runs like this: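 P388 leukemia cells (10^6) inoculated ip. Drug given ip in 30% v/v ethanol-water on days 1, 5 and 9, in mg/kg per day. The optimal dose is the one giving the best increase in lifespan over untreated tumor-bearing controls; >20% counted significant.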

Assay [5] has as its system Nucleic Acid. Briefly: Inhibitory concentration against ethidium bromide binding to DNA [poly(dA-dT)]. Format: nucleic-acid assay. Summed up: as §1
In assay [6] the test system is P388. Put plainly: Percentage increase in life span (ILS) of compound treated tumor-bearing animals compared to tumor-bearing controls when treated at the optimal dose. Format: functional, Mus musculus. In short, it runs like this: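 P388 leukemia: 10^6 cells inoculated intraperitoneally; drug given i.p. in 30% v/v ethanol-water on days 1, 5 and 9. Dose is in mg/kg per day. ILS is the percent increase in lifespan over untreated tumor-bearing controls at the optimal dose. Values above 20% count as significant.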

Molecules are shown by their SMILES. Several values for one entry are separate records, joined by “and”; a condition that tells them apart may be missing. Equal entries are not always repeated.

For the compound `Cl.O=C(CC(CC(=O)NCCCCCCCNc1c2ccccc2nc2ccccc12)Nc1c2ccccc2nc2ccccc12)NCCCCCCCNc1c2ccccc2nc2ccccc12`, the IC50 (commonly the point on the concentration scale where inhibition reaches its midpoint) was 4.6 µM and 3.7 µM in assay [1]; 0.59 µM in assay [2]. Further, the C50 in assay [3] came out at 0.14 µM; in assay [5] it was 0.1 µM. The Optimal dose in assay [4] turned out to be 20 mg/kg/day.

As to `Cl.O=C(CC(CC(=O)NCCNc1c2ccccc2nc2ccccc12)Nc1c2ccccc2nc2ccccc12)NCCNc1c2ccccc2nc2ccccc12`, the IC50 is 30.3 µM and 30 µM in assay [1]; 5.9 µM in assay [2]. Also, the C50 stood at 0.38 µM in assay [3] and 0.43 µM in assay [5]. In assay [4], this compound showed an Optimal dose of 3.9 mg/kg/day.

For the compound `Cl.O=C(CCCC(=O)NCCCNc1c2ccccc2nc2ccccc12)NCCCNc1c2ccccc2nc2ccccc12`, the IC50 in assay [1] was 7.5 µM and 6.2 µM; in assay [2], 0.35 µM. In assay [4], the Optimal dose was 13.3 mg/kg/day.

Consider `Cl.O=C(CCCC(=O)NCCCCCNc1c2ccccc2nc2ccccc12)NCCCCCNc1c2ccccc2nc2ccccc12`, for which the IC50 in assay [1] is 5.2 µM and 4.2 µM; in assay [2] it was 0.17 µM. The C50 came out at 0.24 µM in assay [3] and 0.28 µM in assay [5]. In assay [6], the ILS (commonly the gain in survival time of treated over control animals, in per cent) worked out at 33%. Further, in assay [4], the Optimal dose was determined as 20 mg/kg/day.

Take `Cl.O=C(CC(CC(=O)NCCCCCCNc1c2ccccc2nc2ccccc12)Nc1c2ccccc2nc2ccccc12)NCCCCCCNc1c2ccccc2nc2ccccc12`: the IC50 in assay [1] was 4.1 µM and 4 µM; in assay [2], 0.35 µM. In addition, the C50 in assay [3] and in assay [5] was 0.11 µM in each case. Moreover, in assay [6], the increase in life span (ILS) is on record as 21%. The same compound registered an Optimal dose in assay [4] of 20 mg/kg/day.

As to `Cl.O=C(CCCC(=O)NCCCCNc1c2ccccc2nc2ccccc12)NCCCCNc1c2ccccc2nc2ccccc12`, the half-maximal inhibitory concentration (IC50) in assay [1] is 4.6 µM and 4.1 µM; in assay [2], 0.24 µM. The values for the C50 in assay [3] and in assay [5] were 0.13 µM and 0.28 µM, respectively. The same compound returned an ILS in assay [6] of 30%. The Optimal dose in assay [4] was determined as 20 mg/kg/day.

Turning to `NC(CC(=O)NCCCNc1c2ccccc2nc2ccccc12)CC(=O)NCCCNc1c2ccccc2nc2ccccc12`, the IC50 is 4.2 µM and 3.1 µM in assay [1]; 0.47 µM in assay [2]. Also, the results for the C50 in assay [3] and in assay [5] were 0.21 µM and 0.09 µM, respectively.

For `Cl.O=C(CCCC(=O)NCCCCCCCNc1c2ccccc2nc2ccccc12)NCCCCCCCNc1c2ccccc2nc2ccccc12`, the IC50 in assay [1] is 6.2 µM and 4.5 µM; in assay [2], 0.96 µM. Also, the C50 is 0.23 µM in assay [3] and 0.15 µM in assay [5]. This compound also showed an Optimal dose in assay [4] of 30 mg/kg/day.

Turning to `Cl.O=C(CCCC(=O)NCCNc1c2ccccc2nc2ccccc12)NCCNc1c2ccccc2nc2ccccc12`, the IC50 was 9.2 µM and 6.7 µM in assay [1]; 3.08 µM in assay [2]. For the same compound, the C50 in assay [3] worked out at 0.29 µM; in assay [5], 0.3 µM. The compound further gave an Optimal dose in assay [4] of 30 mg/kg/day.

Turning to `Cl.O=C(CC(CC(=O)NCCCCCNc1c2ccccc2nc2ccccc12)Nc1c2ccccc2nc2ccccc12)NCCCCCNc1c2ccccc2nc2ccccc12`, the IC50 in assay [1] was 4.1 µM and 4.5 µM; in assay [2], 0.58 µM. Moreover, the C50 is 0.25 µM in assay [3] and 0.35 µM in assay [5]. The ILS in assay [6] is listed as 21%. Also, the Optimal dose in assay [4] came out at 8.9 mg/kg/day.

On to `Cl.O=C(CCCC(=O)NCCCCCCNc1c2ccccc2nc2ccccc12)NCCCCCCNc1c2ccccc2nc2ccccc12`, for which the IC50 in assay [1] was 4.9 µM and 4.7 µM; in assay [2], 0.25 µM. In addition, the values for the C50 in assay [3] and in assay [5] were 0.33 µM and 0.22 µM, respectively. For the same compound, the Optimal dose in assay [4] is 45 mg/kg/day.

On to `Cl.O=C(CC(CC(=O)NCCCCNc1c2ccccc2nc2ccccc12)Nc1c2ccccc2nc2ccccc12)NCCCCNc1c2ccccc2nc2ccccc12`, for which the IC50 in assay [1] is 5.9 µM and 5.4 µM; in assay [2] it was 2.3 µM. In addition, the C50 in assay [3] stood at 0.13 µM; in assay [5], 0.08 µM. In addition, the Optimal dose in assay [4] is 8.9 mg/kg/day.

Take `Cl.O=C(CC(CC(=O)NCCCNc1c2ccccc2nc2ccccc12)Nc1c2ccccc2nc2ccccc12)NCCCNc1c2ccccc2nc2ccccc12`: the IC50 in assay [1] is 13.2 µM and 12.8 µM; in assay [2], 0.8 µM. Also, the C50 in assay [3] was determined as 0.19 µM; in assay [5], 0.1 µM. The Optimal dose in assay [4] stood at 8.9 mg/kg/day.

The values above are taken from ChEMBL document CHEMBL1123540, “Potential antitumor agents. 45. Synthesis, DNA-binding interaction, and biological activity of triacridine derivatives” (J Med Chem, 1986).
